Reference: ChEMBL document CHEMBL4689842, “EUbOPEN Chemogenomics Library wave 1” (2021)
“And” between values parts separate entries of the source, which are not always exact repeats. Equal values may be shown once.

Tested on: HEK-293T
Assay: Multiplex assay against HEK293T;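 for Population Tubulin-Different-Phenotype (%): share of the cells with healthy nuclei that show this phenotype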
Assay type: toxicity, cell-based
Details: human
In short: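 Values for tubulin, mitochondrial-mass and membrane-permeability phenotypes are per cents of cells with healthy nuclei. These cells were identified by CellPathfinder machine-learning gating of live cells that had been stained at seeding with Hoechst33342, BioTracker Green Microtubule Cytoskeleton Dye, MitoTracker Red and Annexin V Alexa Fluor 680 and imaged on a CQ1 microscope at 37°C and 5% CO2 after compound addition. The gating first set Hoechst high-intensity objects apart from normal cells, then split normal cells into healthy, pyknosed or fragmented nuclei, and pyknosed cells into mitotic or apoptotic.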

[1] = 12 h, 1 µM, compound concentration 1 uM, replicate 1
[2] = 12 h, 1 µM, compound concentration 1 uM, replicate 2
[3] = 12 h, 10 µM, compound concentration 10 uM, replicate 1
[4] = 12 h, 10 µM, compound concentration 10 uM, replicate 2
[5] = 24 h, 1 µM, compound concentration 1 uM, replicate 1
[6] = 24 h, 1 µM, compound concentration 1 uM, replicate 2
[7] = 24 h, 10 µM, compound concentration 10 uM, replicate 1
[8] = 24 h, 10 µM, compound concentration 10 uM, replicate 2
[9] = 48 h, 1 µM, compound concentration 1 uM, replicate 1
[10] = 48 h, 1 µM, compound concentration 1 uM, replicate 2
[11] = 48 h, 10 µM, compound concentration 10 uM, replicate 1
[12] = 48 h, 10 µM, compound concentration 10 uM, replicate 2

## CNc1nc(NCc2ccc(NS(C)(=O)=O)cc2Cl)cc(-c2ccccn2)n1
[1]
  Population Apoptotic (%): 52%
  Population Fragmented Nuclei (%): 18%
  Population Healthy Nuclei (%): 36%
  Population Hoechst High Intensity Objects (%): 17%
  Population Membrane Permeable-Phenotype (%): 3%
  Population Mitochondria Different-Phenotype (%): 75%
  Population Mitotic Cells (%): 48%
  Population Normal (%): 82%
  Population Pyknosed Nuclei (%): 44%
  Population Tubulin-Different-Phenotype (%): 38%
  Total Cell Count: 203
[2]
  Population Apoptotic (%): 14%
  Population Fragmented Nuclei (%): 6%
  Population Healthy Nuclei (%): 43%
  Population Hoechst High Intensity Objects (%): 2%
  Population Membrane Permeable-Phenotype (%): 6%
  Population Mitochondria Different-Phenotype (%): 18%
  Population Mitotic Cells (%): 85%
  Population Normal (%): 97%
  Population Pyknosed Nuclei (%): 50%
  Population Tubulin-Different-Phenotype (%): 23%
  Total Cell Count: 273
[3]
  Population Apoptotic (%): 60%
  Population Fragmented Nuclei (%): 9%
  Population Healthy Nuclei (%): 25%
  Population Hoechst High Intensity Objects (%): 14%
  Population Mitochondria Different-Phenotype (%): 95%
  Population Mitotic Cells (%): 39%
  Population Normal (%): 85%
  Population Pyknosed Nuclei (%): 65%
  Population Tubulin-Different-Phenotype (%): 92%
  Total Cell Count: 190
[4]
  Population Apoptotic (%): 25%
  Population Fragmented Nuclei (%): 4%
  Population Healthy Nuclei (%): 18%
  Population Hoechst High Intensity Objects (%): 4%
  Population Membrane Permeable-Phenotype (%): 0%
  Population Mitochondria Different-Phenotype (%): 50%
  Population Mitotic Cells (%): 74%
  Population Normal (%): 95%
  Population Pyknosed Nuclei (%): 76%
  Population Tubulin-Different-Phenotype (%): 73%
  Total Cell Count: 189
[5]
  Population Apoptotic (%): 55%
  Population Fragmented Nuclei (%): 16%
  Population Healthy Nuclei (%): 52%
  Population Hoechst High Intensity Objects (%): 18%
  Population Membrane Permeable-Phenotype (%): 0%
  Population Mitochondria Different-Phenotype (%): 50%
  Population Mitotic Cells (%): 45%
  Population Normal (%): 81%
  Population Pyknosed Nuclei (%): 31%
  Population Tubulin-Different-Phenotype (%): 25%
  Total Cell Count: 234
[6]
  Population Apoptotic (%): 16%
  Population Fragmented Nuclei (%): 4%
  Population Healthy Nuclei (%): 57%
  Population Hoechst High Intensity Objects (%): 5%
  Population Membrane Permeable-Phenotype (%): 7%
  Population Mitochondria Different-Phenotype (%): 14%
  Population Mitotic Cells (%): 83%
  Population Normal (%): 94%
  Population Pyknosed Nuclei (%): 37%
  Population Tubulin-Different-Phenotype (%): 31%
  Total Cell Count: 355
[7]
  Population Apoptotic (%): 63%
  Population Fragmented Nuclei (%): 10%
  Population Healthy Nuclei (%): 29%
  Population Hoechst High Intensity Objects (%): 14%
  Population Membrane Permeable-Phenotype (%): 0%
  Population Mitochondria Different-Phenotype (%): 95%
  Population Mitotic Cells (%): 36%
  Population Normal (%): 85%
  Population Pyknosed Nuclei (%): 60%
  Population Tubulin-Different-Phenotype (%): 87%
  Total Cell Count: 193
[8]
  Population Apoptotic (%): 34%
  Population Fragmented Nuclei (%): 3%
  Population Healthy Nuclei (%): 25%
  Population Hoechst High Intensity Objects (%): 6%
  Population Mitochondria Different-Phenotype (%): 88%
  Population Mitotic Cells (%): 65%
  Population Normal (%): 93%
  Population Pyknosed Nuclei (%): 71%
  Population Tubulin-Different-Phenotype (%): 95%
  Total Cell Count: 177
[9]
  Population Apoptotic (%): 47%
  Population Fragmented Nuclei (%): 15%
  Population Healthy Nuclei (%): 64%
  Population Hoechst High Intensity Objects (%): 8%
  Population Membrane Permeable-Phenotype (%): 2%
  Population Mitochondria Different-Phenotype (%): 24%
  Population Mitotic Cells (%): 52%
  Population Normal (%): 91%
  Population Pyknosed Nuclei (%): 19%
  Population Tubulin-Different-Phenotype (%): 18%
  Total Cell Count: 336
[10]
  Population Apoptotic (%): 14%
  Population Fragmented Nuclei (%): 5%
  Population Healthy Nuclei (%): 76%
  Population Hoechst High Intensity Objects (%): 3%
  Population Membrane Permeable-Phenotype (%): 5%
  Population Mitochondria Different-Phenotype (%): 7%
  Population Mitotic Cells (%): 85%
  Population Normal (%): 96%
  Population Pyknosed Nuclei (%): 18%
  Population Tubulin-Different-Phenotype (%): 26%
  Total Cell Count: 601
[11]
  Population Apoptotic (%): 74%
  Population Fragmented Nuclei (%): 15%
  Population Healthy Nuclei (%): 29%
  Population Hoechst High Intensity Objects (%): 16%
  Population Membrane Permeable-Phenotype (%): 2%
  Population Mitochondria Different-Phenotype (%): 85%
  Population Mitotic Cells (%): 25%
  Population Normal (%): 83%
  Population Pyknosed Nuclei (%): 54%
  Population Tubulin-Different-Phenotype (%): 93%
  Total Cell Count: 189
[12]
  Population Apoptotic (%): 61%
  Population Fragmented Nuclei (%): 5%
  Population Healthy Nuclei (%): 26%
  Population Hoechst High Intensity Objects (%): 5%
  Population Membrane Permeable-Phenotype (%): 7%
  Population Mitochondria Different-Phenotype (%): 76%
  Population Mitotic Cells (%): 38%
  Population Normal (%): 94%
  Population Pyknosed Nuclei (%): 67%
  Population Tubulin-Different-Phenotype (%): 82%
  Total Cell Count: 202

## CN1C(=O)c2sccc2N(C)c2nc(Nc3ccc(S(N)(=O)=O)cc3)ncc21
[3]
  Population Apoptotic (%): 16% and 18%
  Population Fragmented Nuclei (%): 26% and 12%
  Population Healthy Nuclei (%): 60% and 76%
  Population Hoechst High Intensity Objects (%): 18% and 7%
  Population Membrane Permeable-Phenotype (%): 4% and 3%
  Population Mitochondria Different-Phenotype (%): 4% and 2%
  Population Mitotic Cells (%): 83% and 81%
  Population Normal (%): 81% and 92%
  Population Pyknosed Nuclei (%): 13% and 11%
  Population Tubulin-Different-Phenotype (%): 0%
  Total Cell Count: 672 and 727
[4]
  Population Apoptotic (%): 8% and 7%
  Population Fragmented Nuclei (%): 8% and 4%
  Population Healthy Nuclei (%): 86% and 85%
  Population Hoechst High Intensity Objects (%): 1% and 2%
  Population Membrane Permeable-Phenotype (%): 1% and 0%
  Population Mitochondria Different-Phenotype (%): 7% and 9%
  Population Mitotic Cells (%): 91% and 92%
  Population Normal (%): 98% and 97%
  Population Pyknosed Nuclei (%): 4% and 10%
  Population Tubulin-Different-Phenotype (%): 4% and 1%
  Total Cell Count: 1564 and 1180
[7]
  Population Apoptotic (%): 19% and 15%
  Population Fragmented Nuclei (%): 14% and 20%
  Population Healthy Nuclei (%): 79% and 69%
  Population Membrane Permeable-Phenotype (%): 5%
  Population Mitochondria Different-Phenotype (%): 2% and 3%
  Population Mitotic Cells (%): 80% and 84%
  Population Normal (%): 95% and 82%
  Population Pyknosed Nuclei (%): 6% and 10%
  Population Tubulin-Different-Phenotype (%): 1%
  Total Cell Count: 894 and 614
[8]
  Population Apoptotic (%): 6% and 4%
  Population Fragmented Nuclei (%): 25% and 12%
  Population Healthy Nuclei (%): 71% and 80%
  Population Hoechst High Intensity Objects (%): 2%
  Population Membrane Permeable-Phenotype (%): 3% and 1%
  Population Mitochondria Different-Phenotype (%): 1%
  Population Mitotic Cells (%): 93% and 95%
  Population Normal (%): 97%
  Population Pyknosed Nuclei (%): 2% and 7%
  Population Tubulin-Different-Phenotype (%): 4% and 2%
  Total Cell Count: 2712 and 1180

## COc1cc2nccc(Oc3ccc(NC(=O)Nc4cc(C)on4)c(Cl)c3)c2cc1OC.O
[1]
  Population Apoptotic (%): 28% and 23%
  Population Fragmented Nuclei (%): 14%
  Population Healthy Nuclei (%): 55% and 71%
  Population Hoechst High Intensity Objects (%): 12% and 10%
  Population Mitotic Cells (%): 72% and 76%
  Population Normal (%): 87% and 89%
  Population Pyknosed Nuclei (%): 30% and 14%
  Total Cell Count: 660 and 667
[2]
  Population Apoptotic (%): 18% and 12%
  Population Fragmented Nuclei (%): 3% and 9%
  Population Healthy Nuclei (%): 86%
  Population Hoechst High Intensity Objects (%): 2%
  Population Mitotic Cells (%): 81% and 87%
  Population Normal (%): 97%
  Population Pyknosed Nuclei (%): 10% and 4%
  Total Cell Count: 918 and 1845
[3]
  Population Apoptotic (%): 82%
  Population Fragmented Nuclei (%): 11%
  Population Healthy Nuclei (%): 21%
  Population Hoechst High Intensity Objects (%): 13%
  Population Membrane Permeable-Phenotype (%): 2%
  Population Mitochondria Different-Phenotype (%): 100%
  Population Mitotic Cells (%): 17%
  Population Normal (%): 86%
  Population Tubulin-Different-Phenotype (%): 97%
  Total Cell Count: 260
[4]
  Population Apoptotic (%): 59%
  Population Fragmented Nuclei (%): 3%
  Population Healthy Nuclei (%): 30%
  Population Hoechst High Intensity Objects (%): 1%
  Population Membrane Permeable-Phenotype (%): 8%
  Population Mitochondria Different-Phenotype (%): 88%
  Population Mitotic Cells (%): 40%
  Population Normal (%): 98%
  Population Pyknosed Nuclei (%): 66%
  Population Tubulin-Different-Phenotype (%): 94%
  Total Cell Count: 226
[5]
  Population Apoptotic (%): 39% and 22%
  Population Fragmented Nuclei (%): 14% and 17%
  Population Healthy Nuclei (%): 63% and 74%
  Population Hoechst High Intensity Objects (%): 11% and 8%
  Population Membrane Permeable-Phenotype (%): 10%
  Population Mitotic Cells (%): 60% and 77%
  Population Normal (%): 88% and 92%
  Population Pyknosed Nuclei (%): 22% and 8%
  Total Cell Count: 680 and 875
[6]
  Population Healthy Nuclei (%): 89% and 68%
  Population Hoechst High Intensity Objects (%): 4% and 3%
  Population Membrane Permeable-Phenotype (%): 14% and 8%
  Population Mitotic Cells (%): 81% and 95%
  Population Normal (%): 95% and 96%
[7]
  Population Apoptotic (%): 89%
  Population Fragmented Nuclei (%): 12%
  Population Healthy Nuclei (%): 30%
  Population Hoechst High Intensity Objects (%): 14%
  Population Membrane Permeable-Phenotype (%): 3%
  Population Mitochondria Different-Phenotype (%): 100%
  Population Mitotic Cells (%): 10%
  Population Normal (%): 85%
  Population Pyknosed Nuclei (%): 56%
  Population Tubulin-Different-Phenotype (%): 100%
  Total Cell Count: 253
[8]
  Population Apoptotic (%): 76%
  Population Fragmented Nuclei (%): 2%
  Population Healthy Nuclei (%): 50%
  Population Hoechst High Intensity Objects (%): 1%
  Population Membrane Permeable-Phenotype (%): 2%
  Population Mitochondria Different-Phenotype (%): 98%
  Population Mitotic Cells (%): 23%
  Population Normal (%): 98%
  Population Pyknosed Nuclei (%): 47%
  Population Tubulin-Different-Phenotype (%): 97%
  Total Cell Count: 258
[11]
  Population Apoptotic (%): 73%
  Population Fragmented Nuclei (%): 14%
  Population Healthy Nuclei (%): 40%
  Population Hoechst High Intensity Objects (%): 11%
  Population Membrane Permeable-Phenotype (%): 2%
  Population Mitochondria Different-Phenotype (%): 96%
  Population Mitotic Cells (%): 26%
  Population Normal (%): 88%
  Population Pyknosed Nuclei (%): 45%
  Population Tubulin-Different-Phenotype (%): 98%
  Total Cell Count: 272
[12]
  Population Apoptotic (%): 83%
  Population Fragmented Nuclei (%): 3%
  Population Healthy Nuclei (%): 72%
  Population Hoechst High Intensity Objects (%): 2%
  Population Membrane Permeable-Phenotype (%): 1%
  Population Mitochondria Different-Phenotype (%): 91%
  Population Mitotic Cells (%): 16%
  Population Normal (%): 97%
  Population Pyknosed Nuclei (%): 23%
  Total Cell Count: 292
